One experiment has as its target T1, B-cell receptor CD22 (Homo sapiens, UniProt P20273).
T1 sequence (P20273 whole entry): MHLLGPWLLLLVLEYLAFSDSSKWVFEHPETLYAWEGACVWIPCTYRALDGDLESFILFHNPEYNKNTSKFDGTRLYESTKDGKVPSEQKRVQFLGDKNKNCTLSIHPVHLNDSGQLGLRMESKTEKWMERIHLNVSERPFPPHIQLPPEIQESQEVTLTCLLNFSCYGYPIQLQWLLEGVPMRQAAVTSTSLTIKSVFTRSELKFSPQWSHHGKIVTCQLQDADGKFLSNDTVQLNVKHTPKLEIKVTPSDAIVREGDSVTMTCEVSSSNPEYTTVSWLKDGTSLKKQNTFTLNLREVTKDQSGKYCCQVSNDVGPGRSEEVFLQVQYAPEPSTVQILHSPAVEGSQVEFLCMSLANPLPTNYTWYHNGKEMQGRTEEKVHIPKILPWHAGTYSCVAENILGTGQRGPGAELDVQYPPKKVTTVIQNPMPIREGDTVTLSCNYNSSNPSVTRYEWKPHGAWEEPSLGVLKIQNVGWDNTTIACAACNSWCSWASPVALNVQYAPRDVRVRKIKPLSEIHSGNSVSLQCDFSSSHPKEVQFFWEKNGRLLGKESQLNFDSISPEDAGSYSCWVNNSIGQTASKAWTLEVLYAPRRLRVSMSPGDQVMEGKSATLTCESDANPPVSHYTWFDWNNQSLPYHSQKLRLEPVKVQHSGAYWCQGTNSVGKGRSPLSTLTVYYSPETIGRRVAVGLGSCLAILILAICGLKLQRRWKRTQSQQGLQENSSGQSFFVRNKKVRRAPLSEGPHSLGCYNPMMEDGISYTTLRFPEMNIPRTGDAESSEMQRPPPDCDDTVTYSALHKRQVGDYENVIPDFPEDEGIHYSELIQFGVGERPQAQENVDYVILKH
The experiment can be described thus: Binding affinity to biotinylated human CD22-human IgG1 chimeric protein expressed in mouse J558LST6 cells by flow cytometry. The class given is cell-based. The method, boiled down: (§1)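 IC50 from inhibition of CD22-Fc binding to alpha2,6-sialic acid on ST6GalI-transfected J558L mouse myeloma cells (J558LST6), incubated with CD22-Fc plus varied sialoside concentrations. Detection with Alexa Fluor 647-streptavidin, 30 min on ice, then flow cytometry. % binding = (A−B)/(C−B)×100 using MFI: A, sialoside sample; B, parent J558L; C, untreated J558LST6. IC50 taken as 50% binding inhibition; means of ≥3 independent determinations.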
On the technique in general: Flow cytometry measures light scatter and fluorescence of single cells or particles in a stream.

A short description of experiment [1]: Binding affinity to biotinylated mouse CD22-human IgG1 chimeric protein expressed in mouse J558LST6 cells by flow cytometry. Format: cell-based. Summed up:
as §1

Each structure is given as a SMILES string.

Turning to `COc1ccc(O[C@@H]2O[C@H](CO[C@]3(C(=O)O)C[C@H](O)[C@@H](NC(=O)CO)[C@H]([C@H](O)[C@H](O)CNCC4CCCCC4)O3)[C@H](O)[C@H](O)[C@H]2O)cc1`, the IC50 on B-cell receptor CD22 worked out at 37.7 µM; in experiment [1], 9.5 µM.

As to `COc1ccc(O[C@@H]2O[C@H](CO[C@]3(C(=O)O)C[C@H](O)[C@@H](NC(=O)CO)[C@H]([C@H](O)[C@H](O)CNCc4ccccc4)O3)[C@H](O)[C@H](O)[C@H]2O)cc1`, the IC50 on B-cell receptor CD22 was found to be 123 µM; in experiment [1] it was 25.7 µM.

Regarding `COc1ccc(O[C@@H]2O[C@H](CO[C@]3(C(=O)O)C[C@H](O)[C@@H](NC(=O)CO)[C@H]([C@H](O)[C@H](O)CNC(=O)Cc4ccc(-c5cccc(O)c5)cc4)O3)[C@H](O)[C@H](O)[C@H]2O)cc1`, the values for the IC50 (at B-cell receptor CD22; in experiment [1]) were 4.3 µM and 2.9 µM, respectively.

Turning to `COc1ccc(O[C@@H]2O[C@H](CO[C@]3(C(=O)O)C[C@H](O)[C@@H](NC(=O)CO)[C@H]([C@H](O)[C@H](O)CNC(=O)CCCc4ccc5ccc6cccc7ccc4c5c67)O3)[C@H](O)[C@H](O)[C@H]2O)cc1`, the IC50 at B-cell receptor CD22 is 21.1 µM; in experiment [1], 66.8 µM.

Regarding `COc1ccc(O[C@@H]2O[C@H](CO[C@]3(C(=O)O)C[C@H](O)[C@@H](NC(=O)CO)[C@H]([C@H](O)[C@H](O)CNCCCCc4ccc(-c5ccccc5)cc4)O3)[C@H](O)[C@H](O)[C@H]2O)cc1`, the half-maximal inhibitory concentration (IC50) at B-cell receptor CD22 came out at 6.22 µM; in experiment [1], 4.1 µM.

As to `COc1ccc(O[C@@H]2O[C@H](CO[C@]3(C(=O)O)C[C@H](O)[C@@H](NC(=O)CO)[C@H]([C@H](O)[C@H](O)CNCc4cc(OC)cc(OC)c4)O3)[C@H](O)[C@H](O)[C@H]2O)cc1`, the 50% inhibitory concentration (IC50) was 24.8 µM on B-cell receptor CD22 and 77.5 µM in experiment [1].

For the molecule `COc1ccc(O[C@@H]2O[C@H](CO[C@]3(C(=O)O)C[C@H](O)[C@@H](NC(=O)CO)[C@H]([C@H](O)[C@H](O)CNCc4ccc(-c5ccc(C(F)(F)F)cc5)cc4)O3)[C@H](O)[C@H](O)[C@H]2O)cc1`, the IC50 at B-cell receptor CD22 came out at 45 µM; in experiment [1], 48 µM.

As for `COc1ccc(O[C@@H]2O[C@H](CO[C@]3(C(=O)O)C[C@H](O)[C@@H](NC(=O)CO)[C@H]([C@H](O)[C@H](O)CNC(=O)Cc4ccc(-c5ccccc5)cc4)O3)[C@H](O)[C@H](O)[C@H]2O)cc1`, the IC50 at B-cell receptor CD22 was 3.7 µM; in experiment [1], 6.2 µM.

Regarding `CCCCCC(=O)NC[C@@H](O)[C@@H](O)[C@@H]1O[C@@](OC[C@H]2O[C@@H](Oc3ccc(OC)cc3)[C@H](O)[C@@H](O)[C@H]2O)(C(=O)O)C[C@H](O)[C@H]1NC(=O)CO`, the IC50 on B-cell receptor CD22 was found to be 40.9 µM; in experiment [1], 88.5 µM.

On to `COc1ccc(O[C@@H]2O[C@H](CO[C@]3(C(=O)O)C[C@H](O)[C@@H](NC(=O)CO)[C@H]([C@H](O)[C@H](O)CNCCc4ccc(-c5ccccc5)cc4)O3)[C@H](O)[C@H](O)[C@H]2O)cc1`, for which the values for the IC50 (on B-cell receptor CD22; in experiment [1]) were 5.48 µM and 11.2 µM, respectively.

In the case of `COc1ccc(O[C@@H]2O[C@H](CO[C@]3(C(=O)O)C[C@H](O)[C@@H](NC(=O)CO)[C@H]([C@H](O)[C@H](O)CNCc4ccc(-c5ccc(C)cc5)cc4)O3)[C@H](O)[C@H](O)[C@H]2O)cc1`, the results for the IC50 (on B-cell receptor CD22; in experiment [1]) were 9.83 µM and 27 µM, respectively.

Regarding `COc1ccc(O[C@@H]2O[C@H](CO[C@]3(C(=O)O)C[C@H](O)[C@@H](NC(=O)CO)[C@H]([C@H](O)[C@H](O)CNC(=O)c4ccc5ccccc5c4)O3)[C@H](O)[C@H](O)[C@H]2O)cc1`, the IC50 on B-cell receptor CD22 came out at 2.6 µM; in experiment [1], 90 µM.

On to `COc1ccc(O[C@@H]2O[C@H](CO[C@]3(C(=O)O)C[C@H](O)[C@@H](NC(=O)CO)[C@H]([C@H](O)[C@H](O)CNC(=O)c4ccc(-c5ccc(C(=O)O)cc5)cc4)O3)[C@H](O)[C@H](O)[C@H]2O)cc1`, for which the IC50 at B-cell receptor CD22 was determined as 73.3 µM; in experiment [1], 23.4 µM.

With `COc1ccc(O[C@@H]2O[C@H](CO[C@]3(C(=O)O)C[C@H](O)[C@@H](NC(=O)CO)[C@H]([C@H](O)[C@H](O)CNC(=O)C4CCCCC4)O3)[C@H](O)[C@H](O)[C@H]2O)cc1`, the IC50 stood at 16 µM on B-cell receptor CD22 and 65.3 µM in experiment [1].

Take `COc1ccc(O[C@@H]2O[C@H](CO[C@]3(C(=O)O)C[C@H](O)[C@@H](NC(=O)CO)[C@H]([C@H](O)[C@H](O)CNC(=O)CCc4ccc(O)cc4)O3)[C@H](O)[C@H](O)[C@H]2O)cc1`: the 50% inhibitory concentration (IC50) is 7.65 µM at B-cell receptor CD22 and 139 µM in experiment [1].

As to `COc1ccc(O[C@@H]2O[C@H](CO[C@]3(C(=O)O)C[C@H](O)[C@@H](NC(=O)CO)[C@H]([C@H](O)[C@H](O)CNCc4ccc(-c5cccc(C(=O)O)c5)cc4)O3)[C@H](O)[C@H](O)[C@H]2O)cc1`, the figures for the IC50 (on B-cell receptor CD22; in experiment [1]) were 7.48 µM and 32.7 µM, respectively.

For `COc1ccc(O[C@@H]2O[C@H](CO[C@]3(C(=O)O)C[C@H](O)[C@@H](NC(=O)CO)[C@H]([C@H](O)[C@H](O)CNC(=O)Cc4ccc(-c5ccc(O)cc5)cc4)O3)[C@H](O)[C@H](O)[C@H]2O)cc1`, the IC50 came out at 0.9 µM at B-cell receptor CD22 and 1.7 µM in experiment [1].

As for `COc1ccc(O[C@@H]2O[C@H](CO[C@]3(C(=O)O)C[C@H](O)[C@@H](NC(=O)CO)[C@H]([C@H](O)[C@H](O)CNC(=O)Cc4ccc5ccccc5c4)O3)[C@H](O)[C@H](O)[C@H]2O)cc1`, the figures for the IC50 (at B-cell receptor CD22; in experiment [1]) were 1 µM and 24.7 µM, respectively.

As for `COc1ccc(O[C@@H]2O[C@H](CO[C@]3(C(=O)O)C[C@H](O)[C@@H](NC(=O)CO)[C@H]([C@H](O)[C@H](O)CNCc4ccc(-c5ccc(O)cc5)cc4)O3)[C@H](O)[C@H](O)[C@H]2O)cc1`, the figures for the half-maximal inhibitory concentration (IC50) (at B-cell receptor CD22; in experiment [1]) were 0.24 µM and 6.43 µM, respectively.

With `COc1ccc(O[C@@H]2O[C@H](CO[C@]3(C(=O)O)C[C@H](O)[C@@H](NC(=O)CO)[C@H]([C@H](O)[C@H](O)CNC(=O)c4ccc(-c5ccccc5)cc4)O3)[C@H](O)[C@H](O)[C@H]2O)cc1`, the values for the IC50 (on B-cell receptor CD22; in experiment [1]) were 1.1 µM and 52.9 µM, respectively.

Consider `COc1ccc(O[C@@H]2O[C@H](CO[C@]3(C(=O)O)C[C@H](O)[C@@H](NC(=O)CO)[C@H]([C@H](O)[C@H](O)CNCc4ccc(-c5ccc(OC)cc5)cc4)O3)[C@H](O)[C@H](O)[C@H]2O)cc1`, for which the IC50 at B-cell receptor CD22 came to 1.76 µM; in experiment [1] it was 30 µM.

For `COc1ccc(O[C@@H]2O[C@H](CO[C@]3(C(=O)O)C[C@H](O)[C@@H](NC(=O)CO)[C@H]([C@H](O)[C@H](O)CNCc4ccc(-c5ccc(C(=O)O)cc5)cc4)O3)[C@H](O)[C@H](O)[C@H]2O)cc1`, the concentration for half-maximal inhibition (IC50) was 43 µM on B-cell receptor CD22 and 10 µM in experiment [1].

As for `COc1ccc(O[C@@H]2O[C@H](CO[C@]3(C(=O)O)C[C@H](O)[C@@H](NC(=O)CO)[C@H]([C@H](O)[C@H](O)CNCc4ccc(-c5cccc(O)c5)cc4)O3)[C@H](O)[C@H](O)[C@H]2O)cc1`, the IC50 on B-cell receptor CD22 worked out at 1.73 µM; in experiment [1], 16.5 µM.

On to `COc1ccc(O[C@@H]2O[C@H](CO[C@]3(C(=O)O)C[C@H](O)[C@@H](NC(=O)CO)[C@H]([C@H](O)[C@H](O)CNC(=O)CCc4ccccc4)O3)[C@H](O)[C@H](O)[C@H]2O)cc1`, for which the IC50 on B-cell receptor CD22 is 10.4 µM; in experiment [1] it was 168 µM.

Take `COc1ccc(O[C@@H]2O[C@H](CO[C@]3(C(=O)O)C[C@H](O)[C@@H](NC(=O)CO)[C@H]([C@H](O)[C@H](O)CNC(=O)c4ccc(-c5cccc(C(=O)O)c5)cc4)O3)[C@H](O)[C@H](O)[C@H]2O)cc1`: the values for the IC50 (on B-cell receptor CD22; in experiment [1]) were 7.13 µM and 16.6 µM, respectively.

Turning to `COc1ccc(O[C@@H]2O[C@H](CO[C@]3(C(=O)O)C[C@H](O)[C@@H](NC(=O)CO)[C@H]([C@H](O)[C@H](O)CNCc4ccc(-c5ccccc5)cc4)O3)[C@H](O)[C@H](O)[C@H]2O)cc1`, the values for the IC50 (on B-cell receptor CD22; in experiment [1]) were 0.47 µM and 16.3 µM, respectively.

With `COc1ccc(O[C@@H]2O[C@H](CO[C@]3(C(=O)O)C[C@H](O)[C@@H](NC(=O)CO)[C@H]([C@H](O)[C@H](O)CNC(=O)c4ccc(-c5ccc(O)cc5)cc4)O3)[C@H](O)[C@H](O)[C@H]2O)cc1`, the results for the IC50 (at B-cell receptor CD22; in experiment [1]) were 0.4 µM and 8.63 µM, respectively.

With `COc1ccc(O[C@@H]2O[C@H](CO[C@]3(C(=O)O)C[C@H](O)[C@@H](NC(=O)CO)[C@H]([C@H](O)[C@H](O)CNC(=O)C(c4ccccc4)c4ccccc4)O3)[C@H](O)[C@H](O)[C@H]2O)cc1`, the figures for the IC50 (on B-cell receptor CD22; in experiment [1]) were 8.85 µM and 63.5 µM, respectively.

On to `COc1ccc(O[C@@H]2O[C@H](CO[C@]3(C(=O)O)C[C@H](O)[C@@H](NC(=O)CO)[C@H]([C@H](O)[C@H](O)CNCc4ccc(-c5ccccc5O)cc4)O3)[C@H](O)[C@H](O)[C@H]2O)cc1`, for which the IC50 on B-cell receptor CD22 came to 0.23 µM; in experiment [1] it was 12.5 µM.

The term IC50 denotes the point on the concentration scale where inhibition reaches its midpoint. Read a high IC50 as weaker potency.
